Assay results published in PMC4079331 (Journal of Medicinal Chemistry, 2014).
Each block holds one compound with its values, some of them ahead of it.

Tests used:
CLL patient cells = test: In vitro activity against CLL patient cells, summary statements over cell lines; type: cell-based, human; settings: for in vitro activity against CLL patient cells: result in words
How it was run: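 Primary CLL cells from consented patients, cultured in RPMI with 10% FBS and test compound at designated concentrations for 48 h (37 °C, 5% CO2). Viability is the DiOC6+/PI− fraction relative to untreated or vehicle control. EC50 and SE come from dose–response curves.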

[1] = Phase I metabolism in human microsomes; type: in vitro ADME; settings: 1 h incubation, 100 μM, NADPH
How it was run: (§1)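 Mouse or human microsomes (5 mg/mL protein final) in 0.1 M sodium phosphate pH 7.4 with 100 μM test compound (DMSO <1%), preincubated 5 min at 37 °C. Started with 1 mM NADPH and run 60 min at 37 °C. Stopped with MeOH and centrifuged; supernatant analysed by LCMS. Controls: zero time, no NADPH, boiled microsomes, and 7-ethoxycoumarin as CYP substrate.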

[2] = Phase I metabolism in mouse microsomes; type: in vitro ADME; settings: 1 h incubation, 100 μM, NADPH
How it was run: as §1

[3] = system: CLL1 (CLL patient cell line); test: In vitro cytotoxicity against primary CLL patient cells CLL1; type: cell-based, human; settings: read-out: antitumor EC50 CLL1; Table 3; SE ±0.01 μM
[4] = system: JVM-2 (ATCC leukemia cell line); test: In vitro cytotoxicity against JVM-2; type: cell-based; settings: read-out: antitumor EC50 JVM-2; Table 3; SE ±0.01 μM
[5] = system: CLL2 (CLL patient cell line); test: In vitro cytotoxicity against primary CLL patient cells CLL2; type: cell-based, human; settings: for EC50: read-out: antitumor EC50 CLL2, Table 3, SE ±0.01 μM
HeLa cell line = test: HeLa cell viability by the MTT method; type: cell-based; settings: read-out: antitumor EC50 HeLa; Table 3; SE ±0.01 μM
[6] = Phase II glucuronidation in mouse S9 fractions; type: in vitro ADME
[7] = Phase II glucuronidation in human S9 fractions; type: in vitro ADME
[8] = Nonspecific protein binding, from recovery out of plasma and serum; type: in vitro ADME; settings: result in words
How it was run: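 Test compound at 50 μM final (1% DMSO) in pooled female BALB/c mouse plasma or serum, or in human AB serum, incubated at 37 °C with gentle agitation. Aliquots taken at 0, 0.5, 1, 2, 8, 18 and 24 h were precipitated with CH3CN and centrifuged at 3000g for 10 min; supernatants were quantified by LCMS. Run in triplicate.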

CLL = settings: read-out: EC50 against CLL; p53-independent activity; cited from earlier work
[9] = system: KB nasopharyngeal tumor cells; settings: in vitro cultured cells; from the literature, reference not given; cited from earlier work
[10] = Stability in mouse plasma; type: in vitro ADME; settings: female, BALB/c, mouse plasma (pooled)
How it was run: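 Test compound at 50 μM final (1% DMSO) in pooled plasma from female BALB/c mice or human AB serum. Incubated at 37 °C with gentle agitation. Samples taken at 0, 0.5, 1, 2, 8, 18 and 24 h. Proteins precipitated with CH3CN, vortexed and centrifuged (3000g, 10 min, room temperature); supernatant analysed by LCMS. Run in triplicate.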

Compound: CN1C(=O)N[C@H]2[C@@H]3NC(=O)c4cc(Cl)c(Cl)n4[C@@H]3C[C@]21O [1e, 13-Debromo-13,14-dichloro-agelastatin A]
in vitro activity against CLL patient cells (CLL patient cells): nanomolar

metabolism by cytochrome P450 enzymes, recovery from supernatant (LCMS) [1]: metabolized | metabolism by cytochrome P450 enzymes, recovery from supernatant (LCMS) [2]: metabolized
Compound: CCOc1ccc2ccc(=O)oc2c1 [7-ethoxycoumarin, reference compound]

Compound: CN1C(=O)N[C@H]2[C@@H]3NC(=O)c4ccc(Cl)n4[C@@H]3C[C@]21O [1d, 13-Debromo-13-chloro-agelastatin A]
in vitro activity against CLL patient cells (CLL patient cells): nanomolar

Compound: O-Methyl-agelastatin A [4b]
EC50 [3]: 867 µM | EC50 [4]: 429 µM | EC50 [5]: 28.8 µM | EC50 (HeLa cell line): 91.4 µM

Compound: CN1C(=O)N[C@H]2[C@@H]3NC(=O)c4ccc(Br)n4[C@@H]3C[C@]21O [1a, (−)-Agelastatin A]
EC50 (CLL patient cells; read-out: EC50, CLL activity, range over the cell lines tested): 0.11 to 0.31 µM | formation of glucuronides [6]: No formation of glucoronides was detected | metabolism by cytochrome P450 enzymes, recovery from supernatant (LCMS) [1]: quantitative recovery | formation of glucuronides [7]: No formation of glucoronides was detected | nonspecific protein binding [8]: relatively low | EC50 (CLL): 0.06 to 0.1 µM | IC50, growth of KB nasopharyngeal tumor cells [9]: 0.5–1 μg mL^–1 | metabolism by cytochrome P450 enzymes, recovery from supernatant (LCMS) [2]: quantitative recovery

metabolism by cytochrome P450 enzymes, recovery from supernatant (LCMS) [1]: quantitative recovery | recovery at 24 h, 50 μM [10]: 65 to 90% | nonspecific protein binding [8]: relatively low | metabolism by cytochrome P450 enzymes, recovery from supernatant (LCMS) [2]: quantitative recovery
Compound: CN1C(=O)N[C@H]2[C@@H]3NC(=O)c4ccc(C(F)(F)F)n4[C@@H]3C[C@]21O [1j, 13-Debromo-13-trifluoromethyl-agelastatin A]
in vitro activity against CLL patient cells (CLL patient cells): nanomolar

Compound: CN1C(=O)N[C@H]2[C@@H]3NC(=O)c4ccc(C#N)n4[C@@H]3C[C@]21O [1n, 13-Debromo-13-cyano-agelastatin A]
in vitro activity against CLL patient cells (CLL patient cells): nanomolar

Compound: O-(2′-Methoxyethyl)-agelastatin A [4c]
EC50 [4]: 21.1 µM | EC50 [5]: 9.39 µM

Compound: CN1C(=O)N[C@H]2[C@@H]3NC(=O)c4ccc(I)n4[C@@H]3C[C@]21O [1g, 13-Debromo-13-iodo-agelastatin A]
in vitro activity against CLL patient cells (CLL patient cells): nanomolar

metabolism by cytochrome P450 enzymes, recovery from supernatant (LCMS) [1]: near quantitative recovery | metabolism by cytochrome P450 enzymes, recovery from supernatant (LCMS) [2]: near quantitative recovery
Compound: CN1C(=O)N[C@H]2[C@@H]3NC(=O)c4cccn4[C@@H]3C[C@]21O [1p, 13-Debromo-agelastatin A]
loss of activity on removal of Br from C-13 ([5]; compared with 1a): 25 fold
